Measured values as given in ChEMBL document CHEMBL2057145, “Development of novel antibacterial agents against methicillin-resistant Staphylococcus aureus” (Bioorg Med Chem, 2012).
≈ marks a conversion by molar mass, not a printed value.

Key:
[1] = system: Staphylococcus epidermidis; experiment: Antibacterial activity against Staphylococcus epidermidis ATCC 12228 after 24 hrs by broth microdilution method; assay type: functional; conditions: ATCC 12228, 24 h
[2] = system: Staphylococcus lugdunensis; experiment: Antibacterial activity against Staphylococcus lugdunensis isolate NTUH after 24 hrs by broth microdilution method; assay type: functional
Staphylococcus aureus [3] = experiment: Antibacterial activity against methicillin-resistant Staphylococcus aureus ATCC 49476 after 24 hrs by broth microdilution method; conditions: ATCC 49476, 24 h
[4] = Selectivity ratio of IC50 for human HT-29 cells to MIC for Staphylococcus aureus ATCC 29213; assay type: functional
Outline: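 Ratio of HT-29 IC50 (MTT assay, 24 h exposure) to MIC against S. aureus ATCC 29213 (CLSI broth microdilution, 24 h, 37 °C).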

Staphylococcus aureus [5] = experiment: Antibacterial activity against methicillin-resistant Staphylococcus aureus expressing […] subtype VT after 24 hrs by broth microdilution method; assay type: functional
Outline: (§1)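 CLSI broth microdilution. Bacteria grown overnight on LB agar, suspended in PBS, then exposed to test agents at 0.25 to 64 µg/mL in triplicate. Incubation 37 °C for 24 h. MIC is the lowest concentration with no visible bacterial growth. DMSO stocks diluted in culture medium to a final DMSO of 0.1%.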

Staphylococcus aureus [6] = experiment: Antibacterial activity against Staphylococcus aureus ATCC 29213 after 24 hrs by broth microdilution method; assay type: functional; conditions: ATCC 29213, 24 h
Staphylococcus aureus [7] = experiment: Antibacterial activity against Staphylococcus aureus ATCC 12598 after 24 hrs by broth microdilution method; assay type: functional; conditions: ATCC 12598, 24 h
Outline: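 CLSI broth microdilution. Incubation 37 °C for 24 h. MIC is the lowest concentration with no visible bacterial growth. DMSO stocks diluted in culture medium to a final DMSO of 0.1%.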

Staphylococcus aureus [8] = experiment: Antibacterial activity against methicillin-resistant Staphylococcus aureus ATCC 33592 after 24 hrs by broth microdilution method; assay type: functional; conditions: ATCC 33592, 24 h; outline: as §1
[9] = system: Staphylococcus intermedius; experiment: Antibacterial activity against Staphylococcus intermedius ATCC 29663 after 24 hrs by broth microdilution method; assay type: functional; conditions: ATCC 29663, 24 h
[10] = system: Staphylococcus epidermidis; experiment: Antibacterial activity against Staphylococcus epidermidis ATCC 35984 after 24 hrs by broth microdilution method; assay type: functional; conditions: RP62A
HT-29 = experiment: Antiproliferative activity against human HT-29 cells after 24 hrs by MTT assay; assay type: cell-based; conditions: HT-29, 24 h
Outline: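 HT-29 human colon adenocarcinoma cells seeded at 1 × 10⁴ cells/well in RPMI 1640 with 10% FBS and 10 µg/mL gentamicin, left overnight at 37 °C, 5% CO₂. Medium then replaced with medium holding test agents (final DMSO 0.1%; DMSO-only controls), at least 6 wells per condition, for 24 h. Viability read by MTT (0.5 mg/mL, 2 h, 37 °C), DMSO solubilization, absorbance 570 nm.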

Mus musculus [11] = experiment: Toxicity in C57BL/6 mouse infected with methicillin-resistant Staphylococcus aureus ATCC 33592 assessed as weight loss at 30 mg/kg, ip administered 1 hr post infection measured on day 3 to 6 post infection; assay type: organism-based; set-up: dose 30 mg/kg, route intraperitoneal; conditions: in vivo
Outline: (§2)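 Female C57BL/6 mice, N = 5 per group, were infected ip with a 100% lethal dose of MRSA, 7 × 10⁷ CFU in 0.3 ml PBS. At 1 h they received one ip dose of 30 mg/kg in vehicle (40% PEG-400, 10% […], 10% DMSO in normal saline). Body weight and morbidity were recorded daily for 7 days. Mice were sacrificed on significant morbidity, including 20% weight loss.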

Mus musculus [12] = experiment: Toxicity in C57BL/6 mouse infected with methicillin-resistant Staphylococcus aureus ATCC 33592 assessed as weight loss at 30 mg/kg, ip administered 1 hr post infection measured on day 1 post infection; assay type: organism-based; set-up: dose 30 mg/kg, route intraperitoneal; conditions: in vivo; outline: as §2
Staphylococcus aureus [13] = experiment: Bactericidal activity against Staphylococcus aureus ATCC 29213 assessed as decrease in bacterial count at 2 to 8 times compound MIC by time-kill assay; assay type: functional, organism-based; conditions: TDE = time-dependent effect
Outline: (§3)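 S. aureus ATCC 29213 at 5 × 10⁵ CFU/mL in CAMHB exposed to test agents at 2-, 4- and 8-fold MIC, in triplicate. DMSO-matched medium served as control. At successive times, aliquots serially diluted in PBS and plated on LB agar (37 °C, 16 h). Counts given as CFU/mL, mean ± SD (n = 3); 99.9% killing used as reference.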

Mus musculus [14] = experiment: Toxicity in C57BL/6 mouse infected with methicillin-resistant Staphylococcus aureus ATCC 33592 assessed as mortality at 30 mg/kg, ip administered 1 hr post infection; assay type: organism-based; set-up: dose 30 mg/kg, route intraperitoneal; conditions: in vivo; outline: as §2
Staphylococcus aureus [15] = experiment: Antibacterial activity against methicillin-resistant Staphylococcus aureus ATCC 33592 infected in C57BL/6 mouse assessed as mouse survival time at 30 mg/kg, ip administered 1 hr post infection; assay type: functional; conditions: route intraperitoneal; outline: as §2
Staphylococcus aureus [16] = experiment: Bactericidal activity against Staphylococcus aureus ATCC 29213 assessed as decrease in bacterial count at 8 times compound MIC after 24 hrs by time-kill assay; assay type: functional; set-up: scale not given: the % may be the effect or the level left; outline: as §3
Mus musculus [17] = experiment: Toxicity in C57BL/6 mouse infected with methicillin-resistant Staphylococcus aureus ATCC 33592 assessed as lethargy at 30 mg/kg, ip administered 1 hr post infection; assay type: organism-based; set-up: dose 30 mg/kg, route intraperitoneal; conditions: in vivo; outline: as §2
Mus musculus [18] = experiment: Toxicity in C57BL/6 mouse infected with methicillin-resistant Staphylococcus aureus ATCC 33592 assessed as weight loss at 30 mg/kg, ip administered 1 hr post infection; assay type: organism-based; set-up: dose 30 mg/kg, route intraperitoneal; conditions: in vivo; outline: as §2
Mus musculus [19] = experiment: Toxicity in C57BL/6 mouse infected with methicillin-resistant Staphylococcus aureus ATCC 33592 assessed as decrease in body temperature at 30 mg/kg, ip administered 1 hr post infection; assay type: organism-based; set-up: dose 30 mg/kg, route intraperitoneal; conditions: in vivo; outline: as §2
Staphylococcus aureus [20] = experiment: Antibacterial activity against Staphylococcus aureus assessed as log decrease in bacterial CFU at 32 ug/ml after 24 hrs; assay type: functional
[21] = system: Staphylococcus haemolyticus; experiment: Antibacterial activity against Staphylococcus haemolyticus ATCC 29970 after 24 hrs by broth microdilution method; assay type: functional; conditions: ATCC 29970, 24 h
Staphylococcus hominis = experiment: Antibacterial activity against Staphylococcus hominis ATCC 27844 after 24 hrs by broth microdilution method; assay type: functional; conditions: ATCC 27844, 24 h
[22] = system: Staphylococcus saprophyticus; experiment: Antibacterial activity against Staphylococcus saprophyticus ATCC 15305 after 24 hrs by broth microdilution method; assay type: functional; conditions: ATCC 15305, 24 h

Structure (SMILES)	MIC [1] [µg/mL]	MIC [2] [µg/mL]	MIC (Staphylococcus aureus [3]) [µg/mL]	Ratio [4]	MIC (Staphylococcus aureus [5]) [µg/mL]	MIC (Staphylococcus aureus [6]) [µg/mL]	MIC (Staphylococcus aureus [8]) [µg/mL]	MIC [9] [µg/mL]	MIC [10] [µg/mL]	IC50 (HT-29) [µg/mL]	also measured
NS(=O)(=O)Nc1ccc(-n2nc(C(F)(F)F)cc2-c2ccc(-c3ccc(Br)cc3)cc2)cc1	1 (≈ 1.86 µM)	2 (≈ 3.72 µM)	1 (≈ 1.86 µM)	10	1 (≈ 1.86 µM)	1 (≈ 1.86 µM)	1 (≈ 1.86 µM)	2 (≈ 3.72 µM)			MIC (Staphylococcus aureus [7]): 1 µg/mL (≈ 1.86 µM)
NCCC(=O)Nc1ccc(-n2nc(C(F)(F)F)cc2-c2ccc3c(c2)oc2ccccc23)cc1				1.8		4 (≈ 8.61 µM)			4 (≈ 8.61 µM)		
Cc1ccc(-c2cc(C(F)(F)F)nn2-c2ccc(NS(N)(=O)=O)cc2)cc1	4 (≈ 10.1 µM)	16 (≈ 40.4 µM)	4 (≈ 10.1 µM)	7	4 (≈ 10.1 µM)	4 (≈ 10.1 µM)	4 (≈ 10.1 µM)	8 (≈ 20.2 µM)	4 (≈ 10.1 µM)	28 (≈ 70.6 µM)	MIC (Staphylococcus aureus [7]): 4 µg/mL (≈ 10.1 µM)
NS(=O)(=O)Nc1ccc(-n2nc(C(F)(F)F)cc2-c2c3ccccc3cc3ccccc23)cc1		4 (≈ 8.29 µM)		40				0.5 (≈ 1.04 µM)	1 (≈ 2.07 µM)	20 (≈ 41.5 µM)	Activity (Mus musculus [11]): Non-toxic; Activity (Mus musculus [12]): Toxic; Activity (Staphylococcus aureus [13]): tde; Activity (Mus musculus [14]): Toxic; Survival (Staphylococcus aureus [15]): 7 days; Activity (Staphylococcus aureus [16]): 99.99%
NC(=O)c1ccc(-n2nc(C(F)(F)F)cc2-c2c3ccccc3cc3ccccc23)cc1		4 (≈ 9.27 µM)		6		2 (≈ 4.64 µM)	4 (≈ 9.27 µM)	4 (≈ 9.27 µM)	2 (≈ 4.64 µM)	12 (≈ 27.8 µM)	Activity (Staphylococcus aureus [13]): tde; Activity (Staphylococcus aureus [16]): 99.14%
NCC(=O)Nc1ccc(-n2nc(C(F)(F)F)cc2-c2ccc3c(ccc4ccccc43)c2)cc1 [AR-12]				0.9		4 (≈ 8.69 µM)			4 (≈ 8.69 µM)		
O=C(N[C@H](CO)[C@H](O)c1ccc([N+](=O)[O-])cc1)C(Cl)Cl [CHLORAMPHENICOL]		2 (≈ 6.19 µM)			32 (≈ 99 µM)	8 (≈ 24.8 µM)	64 (≈ 198 µM)		8 (≈ 24.8 µM)		
NCCCC[C@H](N)C(=O)Nc1ccc(-n2nc(C(F)(F)F)cc2-c2ccc3c(ccc4ccccc43)c2)cc1				4.9						19.5 (≈ 36.7 µM)	
NS(=O)(=O)Nc1ccc(-n2nc(C(F)(F)F)cc2-c2ccc3c(ccc4ccccc43)c2)cc1		2 (≈ 4.15 µM)		12		1 (≈ 2.07 µM)		1 (≈ 2.07 µM)	2 (≈ 4.15 µM)		Activity (Mus musculus [17]): Toxic; Activity (Staphylococcus aureus [13]): tde; Activity (Mus musculus [18]): > 20%; Activity (Mus musculus [19]): Toxic; Survival (Staphylococcus aureus [15]): <=2 day; Activity (Staphylococcus aureus [16]): 99.91%
Cc1ccc(-c2ccc(-c3cc(C(F)(F)F)nn3-c3ccc(NS(N)(=O)=O)cc3)cc2)cc1	1 (≈ 2.12 µM)	2 (≈ 4.23 µM)	1 (≈ 2.12 µM)	9	1 (≈ 2.12 µM)	1 (≈ 2.12 µM)	1 (≈ 2.12 µM)	2 (≈ 4.23 µM)			MIC (Staphylococcus aureus [7]): 1 µg/mL (≈ 2.12 µM)
Cc1ccc(-c2cc(C(F)(F)F)nn2-c2ccc(S(N)(=O)=O)cc2)cc1 [CELECOXIB]				0.6		32 (≈ 83.9 µM)			16 (≈ 42 µM)	18 (≈ 47.2 µM)	FC (Staphylococcus aureus [20]): 6
NS(=O)(=O)Nc1ccc(-n2nc(C(F)(F)F)cc2-c2ccc3cc4ccccc4cc3c2)cc1	2 (≈ 4.15 µM)	4 (≈ 8.29 µM)	2 (≈ 4.15 µM)	2.8	2 (≈ 4.15 µM)		2 (≈ 4.15 µM)	4 (≈ 8.29 µM)		11 (≈ 22.8 µM)	MIC [21]: 16 µg/mL (≈ 33.2 µM); MIC (Staphylococcus hominis): 2 µg/mL (≈ 4.15 µM); MIC [22]: 8 µg/mL (≈ 16.6 µM)
NCC(=O)Nc1ccc(-n2nc(C(F)(F)F)cc2-c2ccc3c(c2)Nc2ccccc2S3)cc1				1.6		4 (≈ 8.31 µM)			4 (≈ 8.31 µM)		
